# Test results taken from ChEMBL document CHEMBL5678817, “FTBMT, a Novel and Selective GPR52 Agonist, Demonstrates Antipsychotic-Like and Procognitive Effects in Rodents, Revealing a Potential Therapeutic Agent for Schizophrenia” (J Pharmacol Exp Ther, 2017).
# Active and inactive are the calls of the source. No cut-off for these calls is given here.
# How the values were obtained:
# [1] = target: 5-hydroxytryptamine receptor 4 (Homo sapiens) (UniProt Q13639); test: Inhibition of Serotonin 5-HT4 receptor (unknown origin) at 10 uM relative to control
# 5-hydroxytryptamine receptor 4 (Homo sapiens), sequence (Q13639 whole entry): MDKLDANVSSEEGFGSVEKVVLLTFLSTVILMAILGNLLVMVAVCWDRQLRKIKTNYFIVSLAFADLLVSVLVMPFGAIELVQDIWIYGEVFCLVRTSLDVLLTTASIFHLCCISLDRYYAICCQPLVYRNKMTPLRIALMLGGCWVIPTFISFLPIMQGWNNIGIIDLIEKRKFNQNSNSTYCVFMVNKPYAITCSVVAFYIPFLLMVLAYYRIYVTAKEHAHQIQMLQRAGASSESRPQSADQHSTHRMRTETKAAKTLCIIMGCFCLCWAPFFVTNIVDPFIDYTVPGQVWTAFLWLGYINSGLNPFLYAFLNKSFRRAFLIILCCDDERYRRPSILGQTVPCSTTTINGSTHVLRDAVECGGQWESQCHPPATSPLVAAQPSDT
# How it was run: (§1)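 Part of a 98-target external biochemical selectivity panel that used radioligand/receptor binding-type assays. Compound tested once at 10 µM. Results are reported as % inhibition versus control; negative values mean stimulation of receptor activity.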
# [2] = target: Xanthine oxidase (xanthine dehydrogenase/oxidase) (Homo sapiens, UniProt P47989); test: Inhibition of Xanthine oxidase (unknown origin) at 10 uM relative to control
# How it was run: (§2)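 Binding and enzyme panel run by an outside contractor against receptors, ion channels and enzymes. Each assay used a single 10 μM test concentration, and results are expressed as percent inhibition. A negative value means stimulation of receptor activity or activation of enzyme activity.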
# [3] = target: Thromboxane A2 receptor (Homo sapiens) (UniProt P21731); test: Inhibition of Thromboxane A2 receptor (unknown origin) at 10 uM relative to control; how it was run: as §2
# Thromboxane A2 receptor (Homo sapiens), sequence (P21731 whole entry): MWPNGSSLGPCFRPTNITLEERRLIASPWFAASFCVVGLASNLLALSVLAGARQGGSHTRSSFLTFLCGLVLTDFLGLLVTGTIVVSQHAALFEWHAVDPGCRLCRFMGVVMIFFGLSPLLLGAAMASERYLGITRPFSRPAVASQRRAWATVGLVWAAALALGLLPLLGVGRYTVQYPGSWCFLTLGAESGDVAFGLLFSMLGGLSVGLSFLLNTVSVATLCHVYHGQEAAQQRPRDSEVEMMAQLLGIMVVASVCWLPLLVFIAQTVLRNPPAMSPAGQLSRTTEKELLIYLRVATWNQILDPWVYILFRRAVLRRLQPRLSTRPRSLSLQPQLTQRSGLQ
# [4] = target: Matrilysin (Homo sapiens) (UniProt P09237); test: Inhibition of MMP7 (unknown origin) at 10 uM relative to control
# How it was run: (§3)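 Enzyme activity assays from the same 98-target biochemical panel. Single test concentration of 10 µM. Read-out is % inhibition of enzyme activity relative to control; negative percentages indicate activation of the enzyme.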
# [5] = target: Voltage-gated L-type calcium channel (Homo sapiens, UniProt O60840+Q01668+Q13698+Q13936); test: Inhibition of Calcium channel L-type (unknown origin) at 10 uM in presence of phenylalkylamine relative to control; type: protein assay; details: probe phenylalkylamine
# How it was run: (§4)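 Single-point screen at 10 μM across receptor, ion channel and enzyme binding or activity assays. Expressed as percent inhibition versus control; negative values denote stimulation.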
# [6] = target: Nitric oxide synthase 1 (Homo sapiens) (UniProt P29475); test: Inhibition of nNOS (unknown origin) at 10 uM relative to control; how it was run: as §2
# Nitric oxide synthase 1 (Homo sapiens), sequence (P29475 whole entry): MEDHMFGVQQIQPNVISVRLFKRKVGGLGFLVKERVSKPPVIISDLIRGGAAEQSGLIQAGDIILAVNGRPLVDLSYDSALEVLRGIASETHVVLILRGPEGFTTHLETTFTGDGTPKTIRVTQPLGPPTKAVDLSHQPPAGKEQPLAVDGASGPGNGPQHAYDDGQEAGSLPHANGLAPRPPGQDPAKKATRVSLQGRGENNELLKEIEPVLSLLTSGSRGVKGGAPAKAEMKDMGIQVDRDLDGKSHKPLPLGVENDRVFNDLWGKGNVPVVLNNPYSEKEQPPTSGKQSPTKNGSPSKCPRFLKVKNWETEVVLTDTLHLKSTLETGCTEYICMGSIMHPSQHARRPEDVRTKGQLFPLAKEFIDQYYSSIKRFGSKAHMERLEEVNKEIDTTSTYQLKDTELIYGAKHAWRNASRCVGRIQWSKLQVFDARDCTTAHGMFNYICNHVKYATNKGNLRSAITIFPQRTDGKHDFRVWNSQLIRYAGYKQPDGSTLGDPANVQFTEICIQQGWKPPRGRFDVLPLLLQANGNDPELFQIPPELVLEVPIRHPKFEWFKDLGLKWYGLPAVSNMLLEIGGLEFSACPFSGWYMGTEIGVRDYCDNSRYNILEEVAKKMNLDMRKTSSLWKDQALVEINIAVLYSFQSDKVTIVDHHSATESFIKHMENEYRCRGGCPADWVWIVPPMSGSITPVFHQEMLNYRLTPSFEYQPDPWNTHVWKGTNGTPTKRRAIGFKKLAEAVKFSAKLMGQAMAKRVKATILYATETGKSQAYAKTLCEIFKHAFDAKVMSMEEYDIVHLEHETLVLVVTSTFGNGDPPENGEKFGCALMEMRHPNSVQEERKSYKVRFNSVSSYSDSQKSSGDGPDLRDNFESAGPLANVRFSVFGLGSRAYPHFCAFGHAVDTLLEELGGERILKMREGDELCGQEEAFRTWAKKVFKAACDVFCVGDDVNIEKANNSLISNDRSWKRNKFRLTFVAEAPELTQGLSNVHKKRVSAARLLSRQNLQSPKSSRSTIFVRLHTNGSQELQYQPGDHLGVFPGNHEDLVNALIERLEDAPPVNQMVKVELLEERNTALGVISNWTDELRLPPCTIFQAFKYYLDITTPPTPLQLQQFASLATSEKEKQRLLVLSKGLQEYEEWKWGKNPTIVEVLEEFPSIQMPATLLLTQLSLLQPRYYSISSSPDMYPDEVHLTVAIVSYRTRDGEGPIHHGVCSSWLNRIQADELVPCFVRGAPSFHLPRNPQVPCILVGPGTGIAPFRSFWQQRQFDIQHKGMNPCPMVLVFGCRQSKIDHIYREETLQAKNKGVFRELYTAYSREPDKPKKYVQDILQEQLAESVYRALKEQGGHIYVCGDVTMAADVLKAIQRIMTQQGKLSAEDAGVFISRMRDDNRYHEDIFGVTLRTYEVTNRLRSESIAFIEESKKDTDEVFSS
# [7] = target: Glucocorticoid receptor (Homo sapiens) (UniProt P04150); test: Inhibition of Glucocorticoid receptor (unknown origin) at 10 uM relative to control; how it was run: as §1
# Mus musculus [8] = test: Antipsychotic activity in C57BL/6N mouse assessed as increase in Egr-2 mRNA expression at 3 to 100 mg/kg, po measured for 1 hr by qPCR analysis; type: functional, organism-based; details: dose 3-100 mg/kg
# How it was run: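 Mice dosed orally at 3–100 mg/kg or vehicle. Tissues taken 1 h post-dose, NAc shell and striatum dissected, frozen on dry ice. IEG mRNA quantified by qPCR (absolute or ΔΔCt); n = 5–6; mean ± SEM.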
# Mus musculus [9] = test: Antipsychotic activity in wild type mouse assessed as increase in phosphorylated CREB level in striatum at 30 mg/kg, po incubated for 60 mins by ELISA analysis; type: functional, organism-based
# [10] = target: Serotonin 3 (5-HT3) receptor (Homo sapiens) (UniProt P46098+A5X5Y0+O95264+Q70Z44+Q8WXA8); test: Inhibition of Serotonin 5-HT3 receptor (unknown origin) at 10 uM relative to control; type: protein-complex assay; how it was run: as §1
# [11] = target: GABA-A receptor; anion channel (Homo sapiens) (UniProt P14867+P47870+P18507+P28472+P48169+Q99928+Q9UN88+P34903+O00591+O14764+Q8N1C3+P18505+P78334+P47869+P31644+Q16445); test: Inhibition of GABAA receptor (unknown origin) at 10 uM in presence of flunitrazepam relative to control; type: protein-complex assay; how it was run: as §1
# Homo sapiens [12] = organism: Homo sapiens; test: Inhibition of EGF receptor (unknown origin) at 10 uM relative to control; how it was run: as §3
# Homo sapiens [13] = organism: Homo sapiens; test: Inhibition of strychnine-Glycine receptor (unknown origin) at 10 uM relative to control; how it was run: as §2
# [14] = target: Kappa-type opioid receptor (Homo sapiens) (UniProt P41145); test: Inhibition of opioid kappa receptor (unknown origin) at 10 uM relative to control; how it was run: as §2
# Kappa-type opioid receptor (Homo sapiens), sequence (P41145 whole entry): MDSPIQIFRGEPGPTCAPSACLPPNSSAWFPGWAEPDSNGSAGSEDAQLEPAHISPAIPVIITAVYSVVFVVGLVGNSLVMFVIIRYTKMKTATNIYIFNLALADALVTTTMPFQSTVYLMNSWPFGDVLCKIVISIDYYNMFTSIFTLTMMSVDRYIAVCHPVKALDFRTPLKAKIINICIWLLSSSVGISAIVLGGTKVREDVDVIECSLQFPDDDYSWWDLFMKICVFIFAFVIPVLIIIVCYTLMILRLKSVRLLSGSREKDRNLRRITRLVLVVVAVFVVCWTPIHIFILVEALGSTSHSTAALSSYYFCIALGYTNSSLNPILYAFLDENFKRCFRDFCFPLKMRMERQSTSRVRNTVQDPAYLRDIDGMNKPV
# Homo sapiens [15] = organism: Homo sapiens; test: Inhibition of Sodium channel Site 2 (unknown origin) at 10 uM relative to control; how it was run: as §2
# Mus musculus [16] = test: Antipsychotic activity in methamphetamine-induced hyperactivity in ICR mouse assessed as minimum effective dose administered orally; type: functional; details: route po, read-out: MED
# Mus musculus [17] = test: Antipsychotic activity in C57BL/6N mouse assessed as increase in c-fos positive cells in frontal cortex at 30 mg/kg, po measured for 2 hrs by immunohistochemistry analysis; type: functional, organism-based
# [18] = target: G protein-coupled receptor 52 (Rattus norvegicus) (UniProt A0A8I5ZQK1); test: Agonist activity at GPR52 in rat Striatal neuron assessed as increase in CREB phosphorylation […] by Alphascreen assay; type: cell-based; details: filed as agonist
# [19] = target: D(2) dopamine receptor (Homo sapiens) (UniProt P14416); test: Inhibition of Dopamine D2 receptor (unknown origin) at 10 uM relative to control; how it was run: as §1
# Homo sapiens [20] = organism: Homo sapiens; test: Inhibition of non-selective GABAB receptor (unknown origin) at 10 uM relative to control; how it was run: as §2
# [21] = target: cGMP-specific 3',5'-cyclic phosphodiesterase (Homo sapiens) (UniProt O76074); test: Inhibition of PDE5 (unknown origin) at 10 uM relative to control; how it was run: as §3
# [22] = target: Prostaglandin G/H synthase 1 (Homo sapiens) (UniProt P23219); test: Inhibition of COX-1 (unknown origin) at 10 uM relative to control; how it was run: as §4
# Homo sapiens [23] = organism: Homo sapiens; test: Inhibition of GABAB1A receptor (unknown origin) at 10 uM relative to control; how it was run: as §1
# [24] = target: Insulin receptor (Homo sapiens) (UniProt P06213); test: Inhibition of Insulin receptor (unknown origin) at 10 uM relative to control; how it was run: as §1
# Insulin receptor (Homo sapiens), sequence (P06213 28-758 limits assumed): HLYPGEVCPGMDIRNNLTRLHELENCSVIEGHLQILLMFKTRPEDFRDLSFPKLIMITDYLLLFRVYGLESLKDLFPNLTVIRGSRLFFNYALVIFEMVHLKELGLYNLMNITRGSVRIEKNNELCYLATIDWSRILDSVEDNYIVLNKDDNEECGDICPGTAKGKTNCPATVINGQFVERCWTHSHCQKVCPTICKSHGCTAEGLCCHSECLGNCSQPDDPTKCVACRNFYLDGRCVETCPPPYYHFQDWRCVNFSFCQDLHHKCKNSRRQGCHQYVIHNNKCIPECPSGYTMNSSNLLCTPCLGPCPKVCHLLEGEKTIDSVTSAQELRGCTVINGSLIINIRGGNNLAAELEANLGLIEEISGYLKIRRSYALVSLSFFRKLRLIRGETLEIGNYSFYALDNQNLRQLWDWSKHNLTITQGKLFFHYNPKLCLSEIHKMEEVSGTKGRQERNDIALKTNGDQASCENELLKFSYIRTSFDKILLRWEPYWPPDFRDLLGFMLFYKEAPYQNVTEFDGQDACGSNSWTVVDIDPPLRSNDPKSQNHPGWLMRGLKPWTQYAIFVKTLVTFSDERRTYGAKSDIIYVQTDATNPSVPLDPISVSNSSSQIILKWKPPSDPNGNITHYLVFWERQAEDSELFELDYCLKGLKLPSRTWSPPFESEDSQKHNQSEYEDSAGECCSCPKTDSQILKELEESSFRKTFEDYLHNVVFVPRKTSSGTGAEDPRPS
# Insulin receptor (Homo sapiens), sequence (P06213 763-1382 limits assumed): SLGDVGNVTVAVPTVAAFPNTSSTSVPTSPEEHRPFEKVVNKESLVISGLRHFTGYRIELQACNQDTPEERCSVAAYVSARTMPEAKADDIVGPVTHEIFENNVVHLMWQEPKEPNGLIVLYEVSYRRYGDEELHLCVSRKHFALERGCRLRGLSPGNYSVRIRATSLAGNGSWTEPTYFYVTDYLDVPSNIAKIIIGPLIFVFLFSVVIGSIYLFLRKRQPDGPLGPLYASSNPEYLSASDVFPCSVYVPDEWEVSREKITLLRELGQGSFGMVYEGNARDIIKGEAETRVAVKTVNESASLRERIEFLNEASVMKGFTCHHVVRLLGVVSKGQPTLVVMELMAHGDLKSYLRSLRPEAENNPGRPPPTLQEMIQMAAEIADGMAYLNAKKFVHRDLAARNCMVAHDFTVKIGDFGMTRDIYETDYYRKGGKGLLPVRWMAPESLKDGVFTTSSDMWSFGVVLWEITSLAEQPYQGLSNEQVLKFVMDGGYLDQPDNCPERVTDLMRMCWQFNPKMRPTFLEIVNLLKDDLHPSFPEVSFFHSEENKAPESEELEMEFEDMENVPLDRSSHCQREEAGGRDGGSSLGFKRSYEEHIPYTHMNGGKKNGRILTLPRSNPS
# [25] = target: 5-hydroxytryptamine receptor 2B (Homo sapiens) (UniProt P41595); test: Inhibition of Serotonin 5-HT2B receptor (unknown origin) at 10 uM relative to control; how it was run: as §1
# [26] = target: Phosphodiesterase 4 (Homo sapiens) (UniProt P27815+Q08499+Q07343+Q08493); test: Inhibition of PDE4 (unknown origin) at 10 uM relative to control; type: protein assay; how it was run: as §3
# [27] = target: Type-1 angiotensin II receptor (Homo sapiens) (UniProt P30556); test: Inhibition of AT1 receptor (unknown origin) at 10 uM relative to control; how it was run: as §4
# [28] = target: D(1A) dopamine receptor (Homo sapiens) (UniProt P21728); test: Inhibition of Dopamine D1 receptor (unknown origin) at 10 uM relative to control; how it was run: as §4
# D(1A) dopamine receptor (Homo sapiens), sequence (P21728 whole entry): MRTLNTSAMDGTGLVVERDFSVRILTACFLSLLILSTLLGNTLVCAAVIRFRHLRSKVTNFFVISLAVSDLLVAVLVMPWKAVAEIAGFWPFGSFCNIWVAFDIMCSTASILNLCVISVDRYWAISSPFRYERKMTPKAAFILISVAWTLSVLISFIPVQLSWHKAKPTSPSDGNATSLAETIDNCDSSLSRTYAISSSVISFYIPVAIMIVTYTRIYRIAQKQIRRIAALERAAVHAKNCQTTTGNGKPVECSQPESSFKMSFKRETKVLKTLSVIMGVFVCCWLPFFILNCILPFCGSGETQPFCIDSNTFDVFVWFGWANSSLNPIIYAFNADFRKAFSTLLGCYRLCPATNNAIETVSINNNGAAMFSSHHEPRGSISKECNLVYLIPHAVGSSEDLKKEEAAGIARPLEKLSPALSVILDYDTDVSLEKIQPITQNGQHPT
# [29] = target: Cholinesterase (Homo sapiens) (UniProt P06276); test: Inhibition of Choline esterase (unknown origin) at 10 uM relative to control
# Cholinesterase (Homo sapiens), sequence (P06276 whole entry): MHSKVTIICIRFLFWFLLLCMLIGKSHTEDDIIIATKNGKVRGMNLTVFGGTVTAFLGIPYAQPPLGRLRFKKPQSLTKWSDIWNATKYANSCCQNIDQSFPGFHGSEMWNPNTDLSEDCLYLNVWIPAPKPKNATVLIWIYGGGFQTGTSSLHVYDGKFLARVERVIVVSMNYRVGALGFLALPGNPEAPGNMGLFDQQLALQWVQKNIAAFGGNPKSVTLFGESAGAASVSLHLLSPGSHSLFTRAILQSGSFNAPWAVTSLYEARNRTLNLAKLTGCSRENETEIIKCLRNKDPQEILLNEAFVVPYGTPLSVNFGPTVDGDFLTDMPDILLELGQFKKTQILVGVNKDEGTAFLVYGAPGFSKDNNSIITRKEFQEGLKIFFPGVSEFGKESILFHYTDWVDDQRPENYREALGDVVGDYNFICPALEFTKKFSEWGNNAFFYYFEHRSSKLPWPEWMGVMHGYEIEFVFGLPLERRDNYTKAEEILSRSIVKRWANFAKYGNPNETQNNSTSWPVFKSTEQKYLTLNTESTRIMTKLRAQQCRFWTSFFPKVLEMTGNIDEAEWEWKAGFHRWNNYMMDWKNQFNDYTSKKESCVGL
# How it was run: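 Enzyme assay run by an outside lab as part of a 98-target screen of receptors, ion channels and enzymes. Single test concentration of 10 μM; read-out is percent inhibition of enzyme activity versus control, with negative values meaning activation.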
# [30] = target: G protein-coupled receptor 52 (Rattus norvegicus, UniProt A0A8I5ZQK1); test: Agonist activity at GPR52 in rat Striatal neuron assessed as increase in intracellular cAMP level […] by Alphascreen assay; type: cell-based
# Mus musculus [31] = test: Antipsychotic activity in C57BL/6N mouse assessed as increase in c-fos positive cells in dorsomedial striatum at 30 mg/kg, po measured for 2 hrs by immunohistochemistry analysis; type: functional, organism-based
smiles,measurement,setting,value
Cc1cc(-n2nc(Cc3cc(F)cc(C(F)(F)F)c3)nc2C)ccc1C(N)=O [TP-024],inhibition,[1],4%
same,inhibition at 10 µM,[2],10%
same,inhibition,[3],-6%
same,inhibition,[4],0%
same,inhibition at 10 µM,[5],-6%
same,inhibition,[6],11%
same,inhibition,[7],12%
same,Activity,Mus musculus [8],Active
same,Activity,Mus musculus [9],Active
same,inhibition,[10],10%
same,inhibition,[11],6%
same,inhibition,Homo sapiens [12],-1%
same,inhibition,Homo sapiens [13],-4%
same,inhibition,[14],-9%
same,inhibition,Homo sapiens [15],1%
same,minimal effective dose,Mus musculus [16],10 mg/kg
same,Activity,Mus musculus [17],Active
same,Activity,[18],Active
same,inhibition,[19],5%
same,inhibition,Homo sapiens [20],0%
same,inhibition,[21],24%
same,inhibition,[22],-1%
same,inhibition,Homo sapiens [23],5%
same,inhibition,[24],-9%
same,inhibition,[25],6%
same,inhibition,[26],6%
same,inhibition,[27],9%
same,inhibition,[28],7%
same,inhibition,[29],18%
same,EC50,[30],151 nM
same,Activity,Mus musculus [31],Active
